Compound activity as filed in PubChem.
Rtt109 Vps75 = C. albicans Rtt109 histone acetyltransferase inhibition; AID 540336; inhibition, % at 34.9 µM; purified Rtt109/Vps75, ThioGlo CoA-SH fluorescence, 4 h; 0.16% of 330,000 active;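 active means inhibition of at least 50% in every replicate; inconclusive means best replicate reaches 50% inhibition but some replicates fall short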
Target sequence (Q5AAJ8 whole entry, looked up): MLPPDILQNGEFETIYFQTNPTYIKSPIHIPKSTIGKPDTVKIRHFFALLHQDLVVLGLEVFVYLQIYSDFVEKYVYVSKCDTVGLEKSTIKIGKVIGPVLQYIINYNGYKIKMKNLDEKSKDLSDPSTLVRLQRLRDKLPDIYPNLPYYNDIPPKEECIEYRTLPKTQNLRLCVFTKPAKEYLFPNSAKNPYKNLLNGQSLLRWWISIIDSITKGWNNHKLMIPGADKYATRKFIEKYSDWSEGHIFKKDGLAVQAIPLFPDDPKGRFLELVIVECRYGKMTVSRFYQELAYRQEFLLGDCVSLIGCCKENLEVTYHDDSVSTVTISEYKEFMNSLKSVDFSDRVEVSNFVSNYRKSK
ALR H2O2 inh = human ALR oxidase inhibition via reduced H2O2. 3.8% of 290,000 active. P55789. inhibition, % (no concentration beside the values). purified ALR, DTT oxidation, H2O2 HRP-luminol luminescence;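 active means mean replicate inhibition above about 79%, with every replicate also reaching it, limit read from the data; inconclusive means only one of the two criteria met; inactive means mean below limit and not every replicate reaching it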
Target sequence (P55789 whole entry, looked up): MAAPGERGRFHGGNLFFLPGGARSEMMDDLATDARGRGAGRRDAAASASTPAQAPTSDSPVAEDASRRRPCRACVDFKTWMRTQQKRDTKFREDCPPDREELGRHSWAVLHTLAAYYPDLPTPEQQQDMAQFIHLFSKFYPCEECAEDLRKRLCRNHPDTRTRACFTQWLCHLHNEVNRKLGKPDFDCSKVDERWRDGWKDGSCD
HDAC3 inh = human HDAC3 inhibition. O15379. recombinant HDAC3, fluorogenic peptide/trypsin coupled, fluorescence. inhibition, % at 8.3 µM. 0.15% of 320,000 active; in the data active means inhibition above about 26%, passing the limit was not always enough; inconclusive means no clear call, values can overlap the other calls
PfM18AAP inh-1 = blocks P. falciparum M18 aspartyl aminopeptidase | recombinant PfM18AAP, H-Glu-NHMec fluorogenic cleavage | 1.2% of 290,000 active | inhibition, % at 7.35 µM;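 active means inhibition above the campaign mean inhibition over all tested compounds plus 3 SD, cut at about 28% in these data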;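 further: 0% = plate median of test compound wells and 100% = 2 mM ZnCl2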
UCH37 DUB inh = inhibitors of human deubiquitinating enzyme UCH37; Q9Y5K5; purified proteasome/UCH37, Ub-AMC cleavage fluorescence; inhibition, % (test concentration not listed); 0.33% of 330,000 active; AID 588478;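 active means mean inhibition over replicate wells above about 20%, limit read from the data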;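 further: 0% = compound-free wells with enzyme and 100% = wells lacking proteasome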
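Test system – human UCH37 enzyme supplied as purified proteasome complex · Incubation – 30 min preincubation with enzyme, 25 min cleavage at room temperature · Detection – AMC fluorescence from Ub-AMC cleavage, excitation 355 nm, emission 460 nm · Benchmarks – no-proteasome wells (full inhibition) and compound-free wells (no inhibition)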
FAS TE block = blocks the thioesterase domain of human fatty acid synthase; P49327; recombinant FAS-TE, OMFH fluorogenic substrate, fluorescence endpoint; inhibition, % at 15 µM; 0.67% of 360,000 active;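 active means compounds whose normalised, plate-corrected inhibition of enzyme fluorescence in the single-dose primary screen is 50% or more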;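 further: 0% = DMSO with enzyme and 100% = substrate without enzyme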
PfM18AAP inh-2 = confirmation of Plasmodium falciparum M18 aspartyl aminopeptidase inhibitors; 28% of 2,400 active; shares compounds with PfM18AAP inh-1; recombinant PfM18AAP, H-Glu-NHMec fluorogenic cleavage; inhibition, % at 7.35 µM; AID 2170;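 active means mean inhibition over replicate wells above the hit cutoff set for the earlier primary screen, cut at about 29% in these data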;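 further: 0% = median of test compound wells and 100% = 2 mM ZnCl2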
CTSL1 confirm = counter-screen for PFM18AAP inhibitors: confirmation of human cathepsin L inhibitors; shares compounds with PfM18AAP inh-1; purified cathepsin L1, Z-Leu-Arg-MCA fluorescence; inhibition, % at 5.96 µM; 2,400 tested, under 10 active;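 active means average inhibition across replicates above the hit cutoff set in the earlier primary screen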;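 further: 0% = median of test compound wells and 100% = Z-Phe-Ala-diazomethylketone 1 µM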
Active calls of the source: *; ? = inconclusive; nt = no result given. In the library only some 4.6% were active in any assay of this set; here they are far more common.

SMILES | Rtt109 Vps75 | ALR H2O2 inh | HDAC3 inh | PfM18AAP inh-1 | UCH37 DUB inh | FAS TE block | PfM18AAP inh-2 | CTSL1 confirm
CCn1c(/C=N/n2cnnc2)nc2ccccc21 | 36 | -3 | -21 | 48* | nt | -8 | -42 | -5
CCOC(=O)N1CCN(C(=O)c2cc(-c3ccc(OCC)cc3)nc3ccccc23)CC1 | 8 | -14 | -10 | 8 | -283 | 16 | nt | nt
COc1ccc(/C=N/NS(=O)(=O)c2ccc(F)cc2)cc1COc1cc(F)ccc1[N+](=O)[O-] | -10 | -2 | 1 | 65* | nt | 13 | -44 | 4
Nc1nnnn1CC(=O)NN=C/C=C/c1ccccc1 | nt | nt | nt | nt | 3 | nt | nt | nt
COc1ccc(Cl)c(NC(=O)CC(C)=NNC(=O)CCc2ccccc2)c1 | nt | nt | nt | nt | 5 | nt | nt | nt
CCOC(=O)c1nnn(-c2nonc2-n2cccc2)c1C | -18 | 1 | 0 | -6 | 1 | -5 | nt | nt
O=S(=O)(Nc1ccc(Cl)cc1)c1ccc(N2CCOCC2)c(NC(=S)NCCN2CCOCC2)c1 | 20 | 5 | 8 | 45* | 5 | 1 | 10 | -2
C[C@@H]1O[C@@H](Oc2c(-c3cc(O)c(O)c(O)c3)oc3cc(O)cc(O)c3c2=O)[C@H](O)[C@H](O)[C@H]1O | 6 | 99* | 1 | 46* | 8 | -9 | 11 | -1
O=[N+]([O-])c1cc(C=Nc2cccc3c(O)cccc23)ccc1Cl | nt | nt | -27 | 39* | nt | nt | -29 | -2
CCOc1cc(N2CCOCC2)c(OCC)cc1NC(=O)CSc1ncn[nH]1 | 18 | 10 | 4 | 49* | 4 | -6 | -13 | -3
CCCCNC(=O)c1ccc(CS(=O)(=O)c2ccc(OC)cc2)o1 | 1 | nt | -5 | 0 | 6 | -1 | nt | nt
CCOc1ccc(NC(=O)CSc2ccccc2N)cc1 | -1 | nt | -8 | -2 | 2 | -1 | nt | nt
COc1ccc(C(=O)Nn2cnnc2)cc1OC | 19 | -5 | 1 | 43* | 7 | -9 | 26 | -1
O=C1Nc2ccccc2/C1=C/c1ccc([N+](=O)[O-])cc1 | 9 | -6 | 0 | 35* | 1 | 6 | -2 | -2
O=C(/C(=N/N=C/c1ccc(O)c(O)c1)c1ccccc1)c1ccccc1 | 3 | nt | 9 | 48* | nt | 1 | 30* | 3
O=C(COc1cccc2cccnc12)NN=C1SCC(=O)N1Cc1ccco1 | nt | nt | nt | nt | 1 | nt | nt | nt
O=c1c2ccccc2cnn1Cc1n[nH]c(=S)n1-c1ccccc1 | 6 | 27 | 2 | 35* | -2 | -12 | 18 | 4
Cc1nn(C)cc1C=NNC(=O)Cc1ccc([N+](=O)[O-])cc1 | nt | nt | nt | nt | 3 | nt | nt | nt
CCOc1ccc(NC(=O)c2sc3nc(N4CCOCC4)c4c(c3c2N)CCCC4)cc1 | 3 | -5 | 8 | 43* | -192 | 13 | 15 | 5
CN(C)S(=O)(=O)c1ccc(-c2csc(NN=Cc3ccc(O)cc3)n2)cc1 | nt | nt | nt | nt | -18 | nt | nt | nt
Cc1ccc(C)c(NC(=O)Nn2cnnc2)c1 | 7 | -25 | -7 | 60* | 2 | -6 | 41* | -3
CCc1cc(C(=O)Cc2cnn(-c3ccccc3)c2)c(O)cc1O | 12 | 24 | 15 | 8 | -15 | 11 | nt | nt
CCN(CC)c1cccc(OC2=NS(=O)(=O)c3ccccc32)c1 | 2 | 99* | -2 | 36* | 2 | -3 | 2 | 1
Cc1nn(-c2ccc(F)cc2)c2nc(N)c(C#N)c(-c3ccc(O)c(O)c3)c12 | -4 | -3 | 4 | 69* | -26 | 14 | 48* | -1
COc1ccc(OCCC(=O)OCC(=O)NCc2ccco2)cc1 | 13 | -3 | -1 | 4 | 5 | -6 | nt | nt
SMILES | Rtt109 Vps75 | ALR H2O2 inh | HDAC3 inh | PfM18AAP inh-1 | UCH37 DUB inh | FAS TE block | PfM18AAP inh-2 | CTSL1 confirm
CNC(=S)NNC(=O)c1sccc1C | -6 | 30 | 8 | 35* | -3 | -11 | 19 | -3
O=C(CN1CCN(Cc2ccccc2Cl)CC1)NN=Cc1ccco1 | nt | nt | nt | nt | 3 | nt | nt | nt
O=C(Nn1cnnc1)c1ccc(OC(F)(F)C(F)C(F)(F)F)cc1 (stereo unspecified) | 4 | 4 | -2 | 38* | 2 | -6 | 5 | -6
Cc1ccc(C(=O)Nn2cnnc2)c(Cl)c1 | 0 | nt | 2 | 49* | 2 | -6 | 42* | -6
CN1CCN(c2ccccc2C=NNC(=O)c2cccnc2)CC1 | nt | nt | nt | nt | 5 | nt | nt | nt
Nc1nncn1C(=O)CCCN1C(=O)c2ccccc2C1=O | -12 | -9 | 0 | 44* | 1 | -1 | 47* | -12
Oc1ccc(C(=S)N2CCCC2)cc1 | -7 | 9 | -2 | 33* | 6 | -5 | -18 | -1
Cc1nc2ccccn2c1-c1csc(Nc2cccc(O)c2)n1 | 36 | nt | nt | 38* | -9 | 2 | 23 | 5
CC(C)(C=NNC(=O)CSCc1ccc(Cl)cc1)CCC#N | nt | nt | nt | nt | 0 | nt | nt | nt
CCCCC(=O)NNC(=S)NC(=O)c1ccc(C)cc1 | 8 | 99* | 3 | 46* | 0 | -5 | -28 | 1
CCCNC(=O)Cn1sc2nc(C)cc(C)c2c1=O | 113* | 19 | 14 | 58* | 4 | -5 | 30* | 1
COc1cc(C=NNC(=O)C[n+]2ccccc2)cc(OC)c1OC | nt | nt | nt | nt | 4 | nt | nt | nt
CC(C)(C)C(=O)Nc1ccc(C(=O)NN=CC2CC3C=CC2C3)cc1 (stereo unspecified) | nt | nt | nt | nt | 0 | nt | nt | nt
NS(=O)(=O)c1ccc(NC(NC(=O)c2cccnc2)C(Cl)(Cl)Cl)cc1 (stereo unspecified) | 22 | 1 | -7 | 6 | 1 | -1 | nt | nt
Cc1ccc(C=NNC(=O)c2ccc(-n3cccc3)cc2)o1 | nt | nt | nt | nt | 0 | nt | nt | nt
O=C(N/N=C/c1ccc(O)c(O)c1O)/C(=C/c1ccc([N+](=O)[O-])cc1)NC(=O)c1ccccc1 | ? | 91* | 6 | 54* | nt | 47 | 34* | -2
Cc1ccc(Cl)cc1NC(=O)Nn1cnnc1 | -2 | -7 | 0 | 76* | 0 | -9 | 61* | -5
CCN(CC)c1ccc2nc3c4ccccc4c(=O)cc-3oc2c1 | nt | -21 | -1 | 38* | 3 | nt | -41 | -4
O=C(/C=C/c1ccc([N+](=O)[O-])cc1)NCCc1ccc(F)cc1 | -11 | nt | 3 | 3 | 6 | 23 | nt | nt
Cc1ccc(NS(=O)(=O)c2cc(NC(=O)c3ccc4c(c3)NC(=O)CS4)ccc2Cl)c(C)c1 | -1 | -3 | 16 | 32* | 1 | 39 | -24 | -10
Cc1c(NC(=S)N/N=C/c2ccc(O)cc2)c(=O)n(-c2ccccc2)n1C | nt | 99* | 6 | 35* | nt | -6 | 6 | 8
CCC1CCCC1=NNC(=O)CCC(=O)Nc1ccccc1Cl (stereo unspecified) | nt | nt | nt | nt | 2 | nt | nt | nt
CCC(=O)c1ccc(OCC(=O)Nc2nn3cnnc3s2)cc1 | -8 | 8 | 2 | 66* | 2 | -12 | 40* | -3
CCCCN(CCCC)C(=O)C[n+]1cccc(C=NO)c1 | nt | nt | nt | nt | 0 | nt | nt | nt
COc1cc(C=NNC(=O)c2ccc([N+](=O)[O-])cc2Cl)cc(Br)c1O | nt | nt | nt | nt | 14 | nt | nt | nt
CCOC(=O)c1c(N)sc(C(=O)Nc2ccccc2F)c1C | -11 | -3 | 4 | 37* | 0 | 1 | -34 | -1
